Test results: ChEMBL document CHEMBL4346667 (Eur J Med Chem, 2019)

Assays:
HMEC = assay: Antiproliferative activity against human HMEC cells assessed as reduction in cell viability after 48 hrs by MTT assay; type: functional, cell-based
Summary of the method: (§1)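 Cells grown at 37 °C, 5% CO2; HeLa, HepG2, H8, HL7702 in RPMI 1640 + 10% fetal calf serum, others in high-glucose DMEM + 10% fetal calf serum. Log-phase cells seeded at 4000-12000/well by doubling time. Attached cells were given 10-fold dilutions, 100 µM to 10 nM (DMSO 0.1% v/v), for 48 h. MTT (2 mg/mL) 4 h, formazan in DMSO, A492. IC50 from triplicate means.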

HepG2 = assay: Antiproliferative activity against human HepG2 cells assessed as reduction in cell viability after 48 hrs by MTT assay; type: functional, cell-based; details: HepG2, 48 h; summary of the method: as §1
MCF7 = assay: Antiproliferative activity against human MCF7 cells assessed as reduction in cell viability after 48 hrs by MTT assay; type: functional, cell-based; details: MCF7, 48 h; summary of the method: as §1
HeLa = assay: Antiproliferative activity against human HeLa cells assessed as reduction in cell viability after 48 hrs by MTT assay; type: functional, cell-based; summary of the method: as §1
[1] = Antiproliferative activity against human H8 cells assessed as reduction in cell viability after 48 hrs by MTT assay; type: functional, cell-based; summary of the method: as §1
A549 = assay: Antiproliferative activity against human A549 cells assessed as reduction in cell viability after 48 hrs by MTT assay; type: functional, cell-based; details: A549, 48 h; summary of the method: as §1
L02 = assay: Antiproliferative activity against human HL7702 cells assessed as reduction in cell viability after 48 hrs by MTT assay; type: functional, cell-based; details: L02, 48 h; summary of the method: as §1
MRC5 = assay: Antiproliferative activity against human MRC5 cells assessed as reduction in cell viability after 48 hrs by MTT assay; type: functional, cell-based; details: MRC5, 48 h; summary of the method: as §1
[2] = Binding affinity to alpha/beta tubulin complex (unknown origin); set-up: species or system Homo sapiens
Summary of the method: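 SPR assay: tubulin immobilized up to 800 mDeg (response units). Ligands were diluted two-fold from 80 µM to 2.5 µM in PBS with 0.5% (v/v) DMSO and injected at 60 µL/min for 300 s. Running buffer was PBS with 0.5% DMSO, at 25°C.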

Row | SMILES | IC50 (HMEC) | IC50 (HepG2) | IC50 (MCF7) | IC50 (HeLa) | IC50 [1] | IC50 (A549) | IC50 (L02) | IC50 (MRC5) | Ki [2]
1 | COc1cc([C@@H]2c3cc4c(cc3[C@@H](Nc3ccc5[nH]ccc5c3)[C@H]3COC(=O)[C@H]23)OCO4)cc(OC)c1OC | 55.2 µM | 0.9 µM | 0.4 µM | 0.9 µM | 29.2 µM | 0.5 µM | 43.3 µM | 51.3 µM | 0.1 µM
2 | COc1cc([C@@H]2c3cc4c(cc3[C@@H](Nc3cccc5cccnc35)[C@H]3COC(=O)[C@H]23)OCO4)cc(OC)c1OC | 39.2 µM | 4.6 µM | 1 µM | 2.7 µM | 89.6 µM | 1.2 µM | 37 µM | 49.1 µM | 0.19 µM
3 | COc1cc([C@@H]2c3cc4c(cc3[C@@H](Nc3ccc5cn[nH]c5c3)[C@H]3COC(=O)[C@H]23)OCO4)cc(OC)c1OC | 52.5 µM | 1.9 µM | 0.8 µM | 0.8 µM | 65.5 µM | 1 µM | 38.4 µM | 53.6 µM | 0.03 µM
4 | COc1cc([C@@H]2c3cc4c(cc3[C@@H](Nc3cccc5cc[nH]c35)[C@H]3COC(=O)[C@H]23)OCO4)cc(OC)c1OC | 45.5 µM | 2.5 µM | 4.8 µM | 3.8 µM | 19.4 µM | 2.2 µM | 30.5 µM | 38.5 µM | 0.05 µM
5 | COc1cc([C@@H]2c3cc4c(cc3[C@@H](Nc3cccc5cn[nH]c35)[C@H]3COC(=O)[C@H]23)OCO4)cc(OC)c1OC | 43.3 µM | 6.3 µM | 2.7 µM | 2.5 µM | 19.5 µM | 5.4 µM | 29.4 µM | 35.5 µM | 0.12 µM
6 | COc1cc2c(c(OC)c1OC)-c1ccc(OC)c(=O)cc1[C@@H](NC(C)=O)CC2 [COLCHICINE] | 8.1 µM | 5.8 µM | 14.3 µM | 10.2 µM | 6.1 µM | 9.7 µM | 9.2 µM | 6.2 µM | 0.11 µM
7 | COc1cc([C@@H]2c3cc4c(cc3[C@@H](Nc3cccc5ncccc35)[C@H]3COC(=O)[C@H]23)OCO4)cc(OC)c1OC | 79.8 µM | > 100 µM | > 100 µM | > 100 µM | 94.2 µM | > 100 µM | 89.8 µM | 70.8 µM | 0.06 µM
8 | COc1cc([C@@H]2c3cc4c(cc3[C@@H](Nc3cccc5[nH]ccc35)[C@H]3COC(=O)[C@H]23)OCO4)cc(OC)c1OC | 64.2 µM | 1.8 µM | 1.3 µM | 2.1 µM | 29.2 µM | 2.4 µM | 33.6 µM | 32.4 µM | 0.1 µM
9 | COc1cc([C@@H]2c3cc4c(cc3[C@@H](Nc3ccc5cccnc5c3)[C@H]3COC(=O)[C@H]23)OCO4)cc(OC)c1OC | 73.5 µM | 4.1 µM | 1.4 µM | 3.1 µM | 9.4 µM | 2.3 µM | 16.3 µM | 25.6 µM | 0.12 µM
10 | COc1cc([C@@H]2c3cc4c(cc3[C@@H](Nc3ccc5ncccc5c3)[C@H]3COC(=O)[C@H]23)OCO4)cc(OC)c1OC | 89.2 µM | 0.8 µM | 0.6 µM | 0.7 µM | 80.2 µM | 0.3 µM | 64.3 µM | 22.5 µM | 0.11 µM
11 | COc1cc([C@@H]2c3cc4c(cc3[C@@H](Nc3cccc5[nH]ncc35)[C@H]3COC(=O)[C@H]23)OCO4)cc(OC)c1OC | 60.5 µM | 1.2 µM | 3 µM | 1.8 µM | 25.6 µM | 2.6 µM | 41.4 µM | 45.6 µM | 0.02 µM
